# Source: ChEMBL document CHEMBL2406950, “Replacement of a quinone by a 5-O-acetylhydroquinone abolishes the accidental necrosis inducing effect while preserving the apoptosis-inducing effect of renieramycin M on lung cancer cells” (J Nat Prod, 2013)
# Activity calls are given as the source filed them. The calls are words filed in the database; no cut-off is given here.
# What was measured:
# [1] = Toxicity in human HK2 cells assessed as induction of accidental necrosis at 20 uM after 24 hrs by propidium iodide staining; assay type: cell-based; details: hk-2, 24 h
# How it was run: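 Normal human kidney HK-2 cells exposed to compound at 20 μM for 24 h. Accidental necrotic cells identified by propidium iodide staining and expressed as percentage.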
# NCI-H23 [2] = test: Induction of intracellular ROS generation in human H23 cells at 20 uM after 6 hrs by DCFH2-DA staining based fluorescence assay; assay type: functional, cell-based
# How it was run: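 H23 cells seeded 24 h at 37 °C, medium removed, then loaded with DCFH2-DA (10 μM final) in PBS for 30 min at 4 °C. Compound added at 20 μM and incubated 6 h at 37 °C. Fluorescence read on a microplate reader (excitation 480 nm, 530 nm band-pass). Triplicate samples, means ± SD.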
# [3] = Toxicity in human H23 cells assessed as induction of accidental necrosis at 20 uM after 24 hrs by Hoechst 33342/propidium iodide staining-based fluorescence microscopy; assay type: cell-based; details: nci-h23, 24 h
# How it was run: (§1)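 H23 cells exposed to compound (0–20 μM range) for 24 h at 37 °C, then co-stained 30 min at 37 °C with 10 μM Hoechst 33342 and 10 μM PI. Scored by fluorescence microscopy: condensed or fragmented nuclei counted as apoptotic, PI-positive membrane-damaged cells counted as accidental necrotic. Results given as percentages; means ± SD of three independent experiments.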
# NCI-H23 [4] = test: Cytotoxicity against human H23 cells assessed as cell viability at 20 uM after 24 hrs by MTT assay; assay type: functional, cell-based
# How it was run: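 H23 non-small-cell lung cancer cells (RPMI 1640, 5% FBS, 2 mM L-glutamine) plated at 1.5 × 10^5 cells/mL, grown 24 h at 37 °C, then exposed to compound 24 h at 37 °C. MTT 500 μg/mL added for 4 h; formazan dissolved in DMSO, absorbance read at 570 nm. Viability given as percent of untreated control; at least three replicate cultures.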
# NCI-H23 [5] = test: Induction of apoptosis in human H23 cells at 20 uM after 24 hrs by Hoechst 33342/propidium iodide staining-based fluorescence microscopy; assay type: functional, cell-based; how it was run: as §1
# [6] = Toxicity in human H23 cells assessed as induction of accidental necrosis at 1 to 20 uM after 24 hrs by Hoechst 33342/propidium iodide staining-based fluorescence microscopy; assay type: cell-based; details: nci-h23, 24 h
# How it was run: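 H23 cells exposed to 0−20 μM compound for 24 h at 37 °C, then stained 30 min at 37 °C with 10 μM Hoechst 33342 and 10 μM PI. PI-stained, membrane-damaged cells were scored as accidental necrotic under a fluorescence microscope.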
# NCI-H23 [7] = test: Induction of intracellular hydroxyl radical generation in human H23 cells at 20 uM after 6 hrs by DCFH2-DA staining based fluorescence assay in presence of HPF; assay type: functional, cell-based
# How it was run: (§2)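 Seeded cells loaded 30 min at 4 °C with 10 μM probe in PBS: HPF for hydroxyl radical, DHE for superoxide. Then 20 μM compound was added for 0−6 h at 37 °C. Plate fluorescence read at ex 490/515 nm (HPF) and ex 488/610 nm (DHE). Triplicate samples.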
# NCI-H23 [8] = test: Induction of apoptosis in human H23 cells assessed as accumulation of sub-G0 fraction after 24 hrs by propidium iodide staining-based flow cytometry; assay type: functional, cell-based
# How it was run: (§3)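 Attached cells exposed 24 h to 0−20 μM were collected into 3% FBS/PBS and fixed in absolute ethanol at −20 °C for 24 h. They were stained 40 min at 37 °C in PI buffer containing RNase A and Triton X-100. Sub-G0 fraction was taken from the flow cytometry DNA histogram. The same cells were stained with trypan blue and counted on an automated counter, with membrane-damaged cells scored as necrotic.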
# [9] = Induction of ROS generation in human H23 cells assessed as accidental necrotic cells at 20 uM after 24 hrs by Hoechst 33342/propidium iodide staining-based fluorescence microscopy in presence of N-acetylcysteine; assay type: cell-based; details: nci-h23, 24 h
# How it was run: (§4)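 Cells plated 24 h, then incubated 1 h at 37 °C with or without 1 mM NAC before 20 μM compound for 24 h. Staining used 10 μM Hoechst 33342 plus 10 μM PI for 30 min at 37 °C. Condensed or fragmented nuclei were scored as apoptotic and PI-stained nuclei as accidental necrotic, by fluorescence microscopy.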
# [10] = Induction of accidental necrosis in human H23 cells assessed as loss of membrane integrity at 5 to 20 uM after 24 hrs by trypan blue exclusion assay; assay type: cell-based; details: nci-h23, 24 h; how it was run: as §3
# NCI-H23 [11] = test: Cytotoxicity against human H23 cells assessed as cell viability after 24 hrs by MTT assay; assay type: functional, cell-based
# How it was run: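 H23 cells (1.5 × 10^5 cells/mL) grown 24 h at 37 °C in RPMI 1640, then exposed to 0−20 μM compound for 24 h at 37 °C. MTT (500 μg/mL) added for 4 h, formazan dissolved in DMSO, absorbance read at 570 nm. Viability expressed as percent of untreated control; at least three replicate cultures.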
# NCI-H23 [12] = test: Induction of intracellular H2O2 generation in human H23 cells at 20 uM after 6 hrs by DCFH2-DA staining based fluorescence assay in presence of sodium pyruvate; assay type: functional, cell-based
# How it was run: (§5)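 Seeded cells (24 h) loaded 30 min at 4 °C with 10 μM DCFH2-DA in PBS, with or without 1 mM scavenger (NAC, or sodium pyruvate for H2O2). Then 20 μM compound was added and cells incubated 0−6 h at 37 °C. Fluorescence read at ex 480 nm / 530 nm band-pass. Triplicate samples.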
# [13] = Induction of intracellular superoxide anion generation in human H23 cells at 20 uM after 6 hrs by DCFH2-DA staining based fluorescence assay in presence of dihydroethidium relative to control; assay type: cell-based; details: nci-h23, 6 h; how it was run: as §2
# NCI-H23 [14] = test: Induction of intracellular ROS generation in human H23 cells at 20 uM after 6 hrs by DCFH2-DA staining based fluorescence assay in presence of N-acetylcysteine; assay type: functional, cell-based; how it was run: as §5
# NCI-H23 [15] = test: Induction of ROS generation in human H23 cells assessed as apoptotic cells at 20 uM after 24 hrs by Hoechst 33342/propidium iodide staining-based fluorescence microscopy in presence of N-acetylcysteine; assay type: functional, cell-based; how it was run: as §4
# NCI-H23 [16] = test: Induction of ROS generation in human H23 cells assessed as cell viability at 20 uM after 24 hrs by MTT assay in presence of N-acetylcysteine
# NCI-H23 [17] = test: Induction of apoptosis in human H23 cells at 1 to 20 uM after 24 hrs by Hoechst 33342/propidium iodide staining-based fluorescence microscopy; assay type: functional; how it was run: as §1
SMILES,Activity [1],Activity (NCI-H23 [2]),Activity [3],Activity (NCI-H23 [4]),Activity (NCI-H23 [5]),Activity [6] [%],Activity (NCI-H23 [7]),Activity (NCI-H23 [8]),Activity [9],Activity [10] [%],Activity (NCI-H23 [11]),Activity (NCI-H23 [12]),Activity [13],Activity (NCI-H23 [14]),Activity (NCI-H23 [15]),Activity (NCI-H23 [16]),Activity (NCI-H23 [17]) [%]
C/C=C(/C)C(=O)OC[C@H]1c2c(c(OC(C)=O)c(C)c(OC)c2OC(C)=O)C[C@H]2[C@H]3c4c(c(OC(C)=O)c(C)c(OC)c4OC(C)=O)C[C@@H]([C@H](C#N)N12)N3C,Non-toxic,inactive,Non-toxic,Active,inactive,,,,,,,,,,,,
C/C=C(/C)C(=O)OC[C@H]1C2=C(C[C@H]3[C@H]4C5=C(C[C@@H]([C@H](C#N)N13)N4C)C(=O)C(C)=C(OC)C5=O)C(=O)C(C)=C(OC)C2=O [RENIERAMYCIN M],60%,Active,,,,2.5,inactive,Dose-dependent effect,Non-toxic,10,Dose-dependent effect,inactive,Toxic,inactive,Active,inactive,51
C/C=C(/C)C(=O)OC[C@H]1c2c(O)c(OC)c(C)c(OC(C)=O)c2C[C@H]2[C@H]3C4=C(C[C@@H]([C@H](C#N)N12)N3C)C(=O)C(C)=C(OC)C4=O,Non-toxic,Active,,,,,inactive,Dose-dependent effect,,1,Dose-dependent effect,inactive,Non-toxic,inactive,Active,Active,46
